Data on seven molecules can be found in ChEMBL document CHEMBL1641482, “Synthetic analogs of daidzein, having more potent osteoblast stimulating effect” (2011).

Structures are written as SMILES. Active and inactive are the calls of the source. The rule behind the calls is not given here.

Assay [1] concerns Osteoblast. The assay is described as follows: Induction of osteogenesis in Sprague-Dawley rat calvarial osteoblasts assessed as increase in osteoblast differentiation-associated ALP level at 1 pM after 48 hrs. Format: functional, cell-based. Put shortly: (§1)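 Primary rat calvarial osteoblasts were seeded at 2 × 10³ cells per well and exposed to compounds from 1.0 pM to 10.0 nM for 48 h. Daidzein served as the positive control. ALP activity was read spectrophotometrically at 405 nm. Data are mean SD, n = 6, compared with vehicle-treated cells.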

Assay [2] has as its system Osteoblast. The assay is described as follows: Induction of osteogenesis in Sprague-Dawley rat calvarial osteoblasts assessed as increase in osteoblast differentiation-associated ALP level at 1 uM after 48 hrs. The assay is classed as functional, cell-based.
The test system of assay [3] is Osteoblast. Nature of the assay: Induction of osteogenesis in Sprague-Dawley rat calvarial osteoblasts assessed as increase in osteoblast differentiation-associated ALP level at 1 pM to 10 nM after 48 hrs. Format: functional, cell-based. Put shortly: as §1
For assay [4], the system named is Osteoblast. Nature of the assay: Ratio of compound to daidzein for induction of osteogenesis in Sprague-Dawley rat calvarial osteoblasts. The assay is classed as functional.
The test system of assay [5] is Rattus norvegicus. Nature of the assay: Antiestrogenic activity in ovariectomized Sprague-Dawley rat assessed as inhibition of 17beta estradiol-induced increase in uterine weight at 3 mg/kg, po qd for 3 days. Format: functional.
For assay [6], the system named is Rattus norvegicus. The assay is described as follows: Estrogenic activity in ovariectomized Sprague-Dawley rat assessed as effect on uterine weight at 3 mg/kg, po qd for 3 days (reference value: 35.0 +/- 0.6). The assay is classed as functional.
Assay [7] deals with Rattus norvegicus. Nature of the assay: Antiestrogenic activity in ovariectomized Sprague-Dawley rat assessed as inhibition of 17beta estradiol-induced increase in uterine weight at 10 mg/kg, po qd for 3 days. The assay is classed as functional.
Assay [8] relates to Rattus norvegicus. The assay is described as follows: Estrogenic activity in ovariectomized Sprague-Dawley rat assessed as effect on uterine weight at 10 mg/kg, po qd for 3 days (reference value: 35.0 +/- 0.6). The assay is classed as functional.
In assay [9] the test system is Osteoblast. Nature of the assay: Induction of mineralization in Sprague-Dawley rat calvarial osteoblasts assessed as increase of mineralized nodules formation at 10 nM after 7 days by alizarin red staining. Format: functional, cell-based. In outline: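 Primary rat calvarial osteoblasts were seeded at 2 × 10³ cells per well and exposed to 10.0 nM compound for seven days. Cells were fixed and stained with alizarin red-S, and the dye was extracted and measured colorimetrically by OD. Data are mean SD, n = 4, versus vehicle.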

A further assay deals with Bone marrow cell. The assay is described as follows: Induction of mineralization in rat bone marrow cell assessed as increase of mineralized nodules formation at 10 nM after 18 days by alizarin red staining.
The subject of assay [10] is Osteoblast. Nature of the assay: Induction of osteocalcin mRNA expression in Sprague-Dawley rat calvarial osteoblasts at 10 nM after 24 hrs by RT-PCR analysis relative to control. The assay is classed as functional. In outline: (§2)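 Osteoblasts were cultured with or without 10 nM compound for 24 h. Osteocalcin and BMP-2 transcripts were quantified by real-time RT-PCR (qPCR) against vehicle control. Data are mean SEM, n = 4.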

The subject of assay [11] is Osteoblast. Nature of the assay: Induction of BMP-2 mRNA expression in Sprague-Dawley rat calvarial osteoblasts at 10 nM after 24 hrs by RT-PCR analysis relative to control. The assay is classed as functional. In outline: as §2
In assay [12] the test system is Rattus norvegicus. Nature of the assay: Estrogenic activity in ovariectomized Sprague-Dawley rat assessed as effect on uterine weight at 0.01 mg/kg, po qd for 3 days (reference value: 35.0 +/- 0.6). Format: functional.

For the molecule `COc1ccc2c(=O)c(-c3ccc(OCCBr)cc3)coc2c1`, the result in the assay on Osteoblast [1] was inactive. Moreover, the result in the assay on Osteoblast [2] and in the assay on Osteoblast [3] was Active. The Ratio in the assay on Osteoblast [4] is given as 100.

For the molecule `O=C(c1ccc(OCCN2CCCCC2)cc1)c1c(-c2ccc(O)cc2)sc2cc(O)ccc12` [RALOXIFENE], the Activity with Rattus norvegicus [5] amounted to 67 mg; in the assay with Rattus norvegicus [6] it was 42.3 mg.

With `CCN(CC)CCOc1ccc(-c2coc3cc(OCCN(CC)CC)ccc3c2=O)cc1`, the result in the assay with Osteoblast [1] was inactive. Besides, the result in the assay on Osteoblast [2], in the assay with Osteoblast [3], in the assay with Osteoblast [9] and in the assay on Bone marrow cell was Active. Besides, the Activity in the assay on Rattus norvegicus [7] came to 57.3 mg; in the assay with Rattus norvegicus [8], 31.3 mg. Also, the Ratio with Osteoblast [4] was determined as 100.

For `COc1ccc2c(=O)c(-c3ccc(OCC(C)C)cc3)coc2c1`, the outcome in the assay with Osteoblast [1] was inactive. Moreover, the result in the assay with Osteoblast [2] and in the assay on Osteoblast [3] was Active. In the assay with Osteoblast [4], the Ratio came to 100.

For `CCN(CC)CCOc1ccc2c(=O)c(-c3ccc(OC)cc3)coc2c1`, the result with Osteoblast [1] was inactive. In addition, the result in the assay on Osteoblast [2], in the assay on Osteoblast [3], in the assay with Osteoblast [9] and with Bone marrow cell was Active. Besides, the “fold change (FC)” value is reported as 10 in the assay with Osteoblast [10] and 6 in the assay with Osteoblast [11]. Moreover, the figures for the Activity with Rattus norvegicus [7] and in the assay with Rattus norvegicus [8] were 63 mg and 28 mg, respectively. The Ratio in the assay with Osteoblast [4] is 100.

For `C#C[C@]1(O)CC[C@H]2[C@@H]3CCc4cc(O)ccc4[C@H]3CC[C@@]21C` [ETHINYL ESTRADIOL], the Activity in the assay on Rattus norvegicus [12] is on record as 82.3 mg.

Turning to `COc1ccc(-c2coc3cc(OCCN4CCCC4)ccc3c2=O)cc1`, the outcome in the assay on Osteoblast [1] was inactive. Besides, the outcome in the assay on Osteoblast [2], with Osteoblast [3] and with Osteoblast [9] was Active. In addition, the Activity in the assay on Rattus norvegicus [7] is 59.3 mg; with Rattus norvegicus [8], 31.3 mg. Also, the Ratio with Osteoblast [4] stood at 100.
